Measurements reported in ChEMBL document CHEMBL1133896, “Structure-activity study and analgesic efficacy of amino acid derivatives as N-type calcium channel blockers” (Bioorg Med Chem Lett, 2001).

Columns and labels:
[1] = In vitro inhibition against L-type calcium influx in mouse pituitary tumor derived cells (AtT-20); format: functional; settings: AtT20
[2] = target: T1, Voltage-dependent N-type calcium channel subunit alpha-1B (Homo sapiens, UniProt Q00975); assay: In vitro inhibition against N-type calcium influx in IMR-32 cells; format: functional, cell-based
Target sequence in this assay (Q00975 whole entry): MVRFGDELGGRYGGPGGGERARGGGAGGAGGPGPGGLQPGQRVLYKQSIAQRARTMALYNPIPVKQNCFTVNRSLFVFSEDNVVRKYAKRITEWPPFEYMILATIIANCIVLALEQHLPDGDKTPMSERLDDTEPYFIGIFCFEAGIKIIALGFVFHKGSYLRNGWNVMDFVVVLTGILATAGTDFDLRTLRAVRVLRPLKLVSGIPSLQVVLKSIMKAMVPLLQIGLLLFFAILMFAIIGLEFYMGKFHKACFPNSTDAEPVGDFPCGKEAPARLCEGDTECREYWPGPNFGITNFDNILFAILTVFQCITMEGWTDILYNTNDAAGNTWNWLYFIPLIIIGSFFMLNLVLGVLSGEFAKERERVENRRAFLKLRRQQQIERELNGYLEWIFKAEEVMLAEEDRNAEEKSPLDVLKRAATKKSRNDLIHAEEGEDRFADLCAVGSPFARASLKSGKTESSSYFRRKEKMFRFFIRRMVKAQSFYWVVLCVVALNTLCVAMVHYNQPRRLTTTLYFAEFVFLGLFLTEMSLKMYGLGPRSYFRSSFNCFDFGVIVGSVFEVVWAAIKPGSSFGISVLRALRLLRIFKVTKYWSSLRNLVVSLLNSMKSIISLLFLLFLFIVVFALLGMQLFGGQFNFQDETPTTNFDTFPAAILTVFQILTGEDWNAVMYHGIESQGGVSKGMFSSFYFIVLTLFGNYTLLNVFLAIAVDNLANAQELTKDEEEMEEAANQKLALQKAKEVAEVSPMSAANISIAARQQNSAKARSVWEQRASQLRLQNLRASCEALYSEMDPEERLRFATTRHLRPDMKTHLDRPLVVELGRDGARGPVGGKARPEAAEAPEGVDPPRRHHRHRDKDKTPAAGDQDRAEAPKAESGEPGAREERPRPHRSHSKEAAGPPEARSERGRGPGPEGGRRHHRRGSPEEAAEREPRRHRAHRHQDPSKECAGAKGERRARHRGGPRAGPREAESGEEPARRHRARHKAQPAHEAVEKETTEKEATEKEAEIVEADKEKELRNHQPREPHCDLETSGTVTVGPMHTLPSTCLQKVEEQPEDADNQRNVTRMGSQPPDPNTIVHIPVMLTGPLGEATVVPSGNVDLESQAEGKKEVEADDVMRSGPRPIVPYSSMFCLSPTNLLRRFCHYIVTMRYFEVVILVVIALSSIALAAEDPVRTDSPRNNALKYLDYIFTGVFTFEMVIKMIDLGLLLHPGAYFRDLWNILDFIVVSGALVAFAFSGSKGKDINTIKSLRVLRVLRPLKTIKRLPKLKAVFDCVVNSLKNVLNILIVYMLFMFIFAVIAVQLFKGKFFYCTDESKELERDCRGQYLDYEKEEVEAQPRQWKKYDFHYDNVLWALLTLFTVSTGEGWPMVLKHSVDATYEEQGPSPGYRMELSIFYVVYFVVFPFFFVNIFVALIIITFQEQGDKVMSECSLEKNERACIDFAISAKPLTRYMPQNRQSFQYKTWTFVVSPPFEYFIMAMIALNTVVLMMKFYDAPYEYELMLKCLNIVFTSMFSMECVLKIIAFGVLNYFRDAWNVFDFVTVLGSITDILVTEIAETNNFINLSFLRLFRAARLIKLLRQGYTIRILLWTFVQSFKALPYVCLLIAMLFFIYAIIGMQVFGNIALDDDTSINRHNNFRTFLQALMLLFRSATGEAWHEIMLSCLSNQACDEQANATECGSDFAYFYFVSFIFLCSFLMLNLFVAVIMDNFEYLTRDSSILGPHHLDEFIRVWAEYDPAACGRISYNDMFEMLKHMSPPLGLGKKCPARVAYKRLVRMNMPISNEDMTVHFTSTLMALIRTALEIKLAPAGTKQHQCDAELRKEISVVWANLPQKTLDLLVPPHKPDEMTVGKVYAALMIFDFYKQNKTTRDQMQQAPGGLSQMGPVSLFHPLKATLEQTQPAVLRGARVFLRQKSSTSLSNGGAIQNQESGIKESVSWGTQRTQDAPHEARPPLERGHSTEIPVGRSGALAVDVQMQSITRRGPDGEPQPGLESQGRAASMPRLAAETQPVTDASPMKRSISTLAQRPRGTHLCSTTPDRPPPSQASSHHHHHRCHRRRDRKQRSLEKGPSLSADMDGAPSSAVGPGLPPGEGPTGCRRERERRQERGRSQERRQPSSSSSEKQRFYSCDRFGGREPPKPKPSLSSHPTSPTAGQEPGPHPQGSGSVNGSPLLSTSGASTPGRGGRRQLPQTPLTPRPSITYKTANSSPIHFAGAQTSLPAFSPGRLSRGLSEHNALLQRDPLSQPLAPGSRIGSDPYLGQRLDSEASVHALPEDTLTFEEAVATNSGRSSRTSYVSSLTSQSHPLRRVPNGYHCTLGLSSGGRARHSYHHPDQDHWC

[3] = Selectivity ratio between the L-type to N-type calcium influx; format: functional
[4] = target: T1, Voltage-dependent N-type calcium channel subunit alpha-1B; assay: In vitro inhibition of N-type calcium channel current in IMR-32 cells at 10 uM; format: functional
Target sequence in this assay (Q00975 whole entry, looked up): as the sequence (Q00975 whole entry) above

[5] = system: Rattus norvegicus; assay: In vivo analgesic efficacy in the rat formalin induced pain model at 3 nmol/rat intrathecal dose; format: functional
In short: (§1)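 Rat formalin test. The read-out was paw flinching during the persistent nociceptive phase, expressed as % inhibition, n=3. Blood pressure and neurological behavior were also observed.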

[6] = system: Rattus norvegicus; assay: In vivo analgesic efficacy in rat formalin induced pain model at 100 mg/kg peroral dose; format: functional; settings: route oral; in short: as §1

Compound	IC50 [1]	IC50 [2]	Selectivity ratio [3]	inhibition [4]	Inhibition [5]	inhibition in vivo at 100 mg/kg [6]
COc1cccc(COC(=O)[C@H](CC(=O)OC2CCCC2)NC(=O)OC(C)(C)C)c1	12 µM	3.8 µM	3.2	–	–	–
COc1ccc(COC(=O)[C@H](CC(=O)OC2CCC2)NC(=O)OC(C)(C)C)cc1	28 µM	15 µM	1.9	–	–	–
COc1ccc(CNC(=O)[C@H](COCC2CCCCC2)NC(=O)OC(C)(C)C)cc1	3.8 µM	0.95 µM	4	38%	35%	–
CC(C)(C)OC(=O)N[C@@H](CC(=O)OC1CCCC1)C(=O)OCc1ccc(Cl)cc1	16 µM	3.3 µM	4.8	–	–	–
COc1ccc(COC(=O)[C@H](CC(=O)OC2CCCC2)NC(=O)OC(C)(C)C)cc1	15 µM	3.4 µM	4.4	34%	31%	–
COc1ccccc1COC(=O)[C@H](CC(=O)OC1CCCC1)NC(=O)OC(C)(C)C	15 µM	5.4 µM	2.8	–	–	–
COc1ccc(CNC(=O)[C@H](CCOC2CCCCC2)NC(=O)OC(C)(C)C)cc1	13 µM	4 µM	3.3	–	–	–
COc1ccc(COC(=O)[C@@H](CC(=O)OC2CCCC2)NC(=O)OC(C)(C)C)cc1	2.9 µM	2 µM	1.5	–	–	–
COC(=O)C[C@H](NC(=O)OC(C)(C)C)C(=O)OCc1ccc(OC)cc1	14 µM	26 µM	0.5	–	–	–
COc1ccc(CNC(=O)[C@H](CSCC2CCCCC2)NC(=O)OC(C)(C)C)cc1	1.7 µM	0.61 µM	2.8	66%	36%	–
CC(C)(C)OC(=O)N[C@@H](CC(=O)OC1CCCC1)C(=O)OCc1ccc(Br)cc1	5.3 µM	3.4 µM	1.6	–	–	–
COc1ccc(COC(=O)[C@H](COCC2CCCCC2)NC(=O)OC(C)(C)C)cc1	8.4 µM	1.2 µM	7	–	–	–
COc1ccc(COC(=O)[C@H](CC(=O)OC2CCCCC2)NC(=O)OC(C)(C)C)cc1	16 µM	2.3 µM	7	–	–	–
COc1ccc(COC(=O)[C@H](COC(=O)C2CCCCC2)NC(=O)OC(C)(C)C)cc1	10 µM	1.6 µM	6.3	–	–	–
COc1ccc(COC(=O)[C@H](CC(=O)OC2CCCCCC2)NC(=O)OC(C)(C)C)cc1	12 µM	2.6 µM	4.6	–	–	–
COc1ccc(CN(C)C(=O)[C@H](COCC2CCCCC2)NC(=O)OC(C)(C)C)cc1	1.4 µM	1.8 µM	0.8	–	–	–
COc1ccc(CNC(=O)[C@H](CSCC2CCCC2)NC(=O)OC(C)(C)C)cc1	3.9 µM	0.63 µM	6.2	45%	47%	43%
